Reference: ChEMBL document CHEMBL1159311, “Antiinflammatory constituents of Celastrus orbiculatus inhibit the NF-kappaB activation and NO production” (J Nat Prod, 2002)

Assays:
RAW264.7 [1] = experiment: Antiinflammatory activity against mouse RAW264.7 cells assessed as inhibition of LPS-induced NO production […] assessed after 24 hrs by Griess reagent assay; type: functional, cell-based
Procedure, shortened: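 RAW264.7 cells were seeded at 1 × 10^5 cells/well and held 3 h. They were then stimulated with LPS (1 µg/mL) for 24 h with or without compound. Supernatant nitrite was measured by Griess reaction: equal volumes of supernatant and reagent (0.1% N-(1-naphthyl)ethylenediamine and 1% sulfanilamide in 5% phosphoric acid, 1:1), absorbance at 570 nm. Values were quantified against a sodium nitrite standard curve. Aminoguanidine served as reference. IC50 reported. Viability was checked by MTT.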

RAW264.7 [2] = experiment: Antiinflammatory activity against mouse RAW264.7 cells assessed as inhibition of LPS-induced NF-kappaB activation […] assessed after 24 hrs by SEAP reporter gene assay; type: functional, cell-based
Procedure, shortened: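 RAW264.7 cells stably carrying a plasmid with eight κB elements driving SEAP were seeded at 5 × 10^4 cells/well and held 3 h at 37 °C. Cells then received test compounds at various concentrations together with LPS (1 µg/mL) for 24 h. Supernatant was heated 65 °C for 5 min, then mixed with 2× SEAP buffer (2 M diethanolamine, 1 mM MgCl2, 20 mM L-homoarginine) for 10 min at 37 °C. p-Nitrophenyl phosphate substrate was added, incubated at 37 °C, and A405 read. Dose-response IC50 reported.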

| IC50 (RAW264.7 [1]) | IC50 (RAW264.7 [2]) | SMILES |
| --- | --- | --- |
| 43.6 µM | 36.7 µM | CC(=O)O[C@H]1CC[C@@H](C)[C@]23OC(C)(C)[C@H](C[C@H](OC(=O)c4ccco4)[C@]12C)[C@H]3OC(=O)c1ccco1 [ORBICULIN D] |
| 50.4 µM | 33.5 µM | CC(=O)O[C@@H]1[C@@H]2[C@@H](OC(=O)c3ccco3)[C@]3(OC2(C)C)[C@H](C)CC[C@H](OC(C)=O)[C@@]3(C)[C@H]1OC(=O)c1ccco1 [ORBICULIN H] |
| 51.2 µM | 61.5 µM | CC(=O)O[C@H]1[C@@H](OC(=O)c2ccco2)C[C@@H](C)[C@]23OC(C)(C)[C@H](C[C@H](OC(=O)c4ccco4)[C@]12C)[C@H]3OC(=O)c1ccco1 [ORBICULIN I] |

The next lines start with the compound.

| SMILES | IC50 (RAW264.7 [1]) | IC50 (RAW264.7 [2]) |
| --- | --- | --- |
| N=C(N)NN [PIMAGEDINE] | 16.3 µM |  |
| CC(=O)O[C@H]1[C@@H](OC(=O)c2ccco2)C[C@@H](C)[C@]23OC(C)(C)[C@H](C[C@H](OC(=O)c4ccccc4)[C@]12C)[C@H]3OC(=O)c1ccco1 [ORBICULIN F] | > 300 µM | > 300 µM |
| CC(=O)O[C@H]1C[C@@H](C)[C@]23OC(C)(C)[C@H](C[C@H](OC(=O)c4ccccc4)[C@]2(C)[C@H]1OC(C)=O)[C@H]3OC(=O)c1ccco1 [ORBICULIN E] | > 300 µM | > 300 µM |
| CC1=C(O)C(=O)C=C2C1=CC=C1[C@@]2(C)CC[C@@]2(C)[C@@H]3C[C@](C)(C(=O)O)CC[C@]3(C)CC[C@]12C [CELASTROL] | 0.23 µM | 0.27 µM |
| CC(=O)O[C@H]1C[C@@H](C)[C@]23OC(C)(C)[C@H](C[C@H](OC(=O)c4ccccc4)[C@]2(C)[C@H]1OC(C)=O)[C@H]3OC(=O)c1ccccc1 [ORBICULIN A] | > 300 µM | > 300 µM |
| CC1(C)CCC[C@@]2(C)C1=C(O)C(=O)c1cc(O)c(O)cc12 [CELAPHANOL A] | 32.6 µM | 18.2 µM |
